Experiments:
Bacillus subtilis = test: Antimicrobial activity against Bacillus subtilis by CLSI method; format: functional; conditions: for MIC50 / MIC: Bacillus subtilis; for MIC: read-out: MIC100
Salmonella typhimurium = test: Antimicrobial activity against Salmonella enterica LT2 ATCC 700720 by CLSI method; format: functional, Salmonella enterica subsp. enterica serovar Typhimurium; conditions: for MIC50 / MIC: Salmonella enterica, LT2 ATCC 700720; for MIC: read-out: MIC100
Escherichia coli = test: Antimicrobial activity against Escherichia coli JM107 by CLSI method; format: functional; conditions: for MIC50 / MIC: Escherichia coli, JM107; for MIC: read-out: MIC100
Staphylococcus aureus = test: Antimicrobial activity against Staphylococcus aureus by CLSI method; format: functional; conditions: for MIC50 / MIC: Staphylococcus aureus; for MIC: read-out: MIC100
MRC5 [1] = test: Cytotoxicity against human MRC5 cells assessed as reduction in cell viability at 0.5 to 25 ug/ml after 24 hrs by MTT assay; format: cell-based; conditions: mrc5, 24 h
Procedure, shortened: (§1)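 MTT colorimetric viability test; human embryonic lung MRC5 cells or human lung cancer Calu-1 cells exposed 24 h to compound over 0.5–50 µg/ml; DMSO vehicle up to 0.4% v/v. Two or three independent experiments, each in triplicate, reported as mean ± SD.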

MRC5 [2] = test: Cytotoxicity against human MRC5 cells assessed as reduction in cell viability at 25 ug/ml after 24 hrs by MTT assay; format: cell-based; conditions: mrc5, 24 h; procedure, shortened: as §1
Calu-1 = test: Cytotoxicity against human Calu1 cells assessed as reduction in cell viability at 50 ug/ml after 24 hrs by MTT assay; format: cell-based; conditions: calu-1, 24 h; procedure, shortened: as §1

| Structure (SMILES) | MLD (Bacillus subtilis) | MIC50 (Bacillus subtilis) [µg/mL] | MIC (Bacillus subtilis) [µg/mL] | MLD (Salmonella typhimurium) | MIC50 (Salmonella typhimurium) [µg/mL] | MIC (Salmonella typhimurium) [µg/mL] | MLD (Escherichia coli) [µg/mL] | MIC50 (Escherichia coli) [µg/mL] | MIC (Escherichia coli) [µg/mL] | MLD (Staphylococcus aureus) | MIC50 (Staphylococcus aureus) [µg/mL] | MIC (Staphylococcus aureus) [µg/mL] | Activity (MRC5 [1]) | Activity (MRC5 [2]) [%] | Activity (Calu-1) |
| --- | --- | --- | --- | --- | --- | --- | --- | --- | --- | --- | --- | --- | --- | --- | --- |
| CO/N=C(\C(=O)N[C@@H]1C(=O)N2C(C(=O)O)=C(CSc3nc(=O)c(=O)[nH]n3C)CS[C@H]12)c1csc(N)n1.[Na+] | >=1 ug ml-1 | < 0.25 | 0.75 | >=2 ug ml-1 | < 0.25 | 0.25 | >1 | < 0.25 | 0.25 | >7 µg/mL | 2 to 4 | 5.5 |  |  |  |
| CC(=O)OCC1=C(C(=O)[O-])N2C(=O)[C@@H](NC(=O)CCCCCCCC3C(=O)N(c4ccccc4)C3c3ccccc3)[C@H]2SC1.[Na+] (mixture of isomers) | >16 µg/mL | < 0.25 | 0.75 | >256 µg/mL | > 256 | > 256 | >256 | > 256 | > 256 | >=1 ug ml-1 | < 0.25 | 1 |  |  |  |
| CC(=O)OCC1=C(C(=O)[O-])N2C(=O)[C@@H](NC(=O)CCC3C(=O)N(c4ccc(C)c(C)c4)C3c3ccccc3)[C@H]2SC1.[Na+] (mixture of isomers) | 64 µg/mL | ≤ 1 | 2 | >256 µg/mL | > 256 | > 256 | >256 | > 256 | > 256 | >16 µg/mL | 1 | 4 to 6 | Non-Toxic |  |  |
| CC(=O)OCC1=C(C(=O)[O-])N2C(=O)[C@@H](NC(=O)CC3C(=O)N(c4ccc(C)c(C)c4)C3c3ccccc3)[C@H]2SC1.[Na+] (mixture of isomers) | >=3.5 ug ml-1 | < 0.25 | 3.5 | >256 µg/mL | > 256 | > 256 | >256 | > 256 | > 256 | >16 µg/mL | > 1 | 4 to 8 |  | 20 |  |
| CC(=O)OCC1=C(C(=O)[O-])N2C(=O)[C@@H](NC(=O)CC3C(=O)N(c4ccccc4)C3c3ccccc3)[C@H]2SC1.[Na+] (mixture of isomers) | >2.5 µg/mL | < 0.25 | 2.5 | >256 µg/mL | > 256 | > 256 | >256 | > 256 | > 256 | >3 µg/mL | 0.75 | 2.5 |  |  |  |
| COc1ccc(N2C(=O)C(CCCCCCCC(=O)N[C@@H]3C(=O)N4C(C(=O)[O-])=C(COC(C)=O)CS[C@H]34)C2c2ccccc2)cc1.[Na+] (mixture of isomers) | >=2 - 4 ug ml-1 | < 0.12 | 0.25 | >256 µg/mL | > 256 | > 256 | >256 | > 256 | > 256 | 0.25 µg/mL | > 0.12 | < 0.25 |  | 20 |  |
| COc1ccc(N2C(=O)C(CC(=O)N[C@@H]3C(=O)N4C(C(=O)[O-])=C(COC(C)=O)CS[C@H]34)C2c2ccc(Cl)cc2)cc1.[Na+] (mixture of isomers) | >256 µg/mL | < 4 | 32 | >256 µg/mL | > 256 | > 256 | >256 | > 256 | > 256 | >32 µg/mL | 4 to 8 | 32 | Non-Toxic |  |  |
| COc1ccc(N2C(=O)C(CC(=O)N[C@@H]3C(=O)N4C(C(=O)[O-])=C(COC(C)=O)CS[C@H]34)C2c2ccccc2)cc1.[Na+] (mixture of isomers) | >=128 ug ml-1 | < 0.25 | 0.75 | >256 µg/mL | > 256 | > 256 | >256 | > 256 | > 256 | >1.5 µg/mL | < 0.25 | 1.5 | Non-Toxic |  |  |
| CC(=O)OCC1=C(C(=O)[O-])N2C(=O)[C@@H](NC(=O)CCCCCC3C(=O)N(c4ccccc4)C3c3ccccc3)[C@H]2SC1.[Na+] (mixture of isomers) | >32 µg/mL | < 0.25 | 0.5 | >256 µg/mL | > 256 | > 256 | >256 | > 256 | > 256 | >4 µg/mL | 1.5 to 2 | 3.5 to 4 | Non-Toxic |  | Toxic |
| CC(=O)OCC1=C(C(=O)[O-])N2C(=O)[C@@H](NC(=O)CCC3C(=O)N(c4ccccc4)C3c3ccccc3)[C@H]2SC1.[Na+] (mixture of isomers) | >32 µg/mL | < 0.25 | 1 | >256 µg/mL | > 256 | > 256 | >256 | > 256 | > 256 | >=3 ug ml-1 | 0.25 to 0.5 | 2.5 | Non-Toxic |  | Toxic |
| COc1ccc(N2C(=O)C(CC(=O)N[C@@H]3C(=O)N4C(C(=O)[O-])=C(COC(C)=O)CS[C@H]34)C2c2ccc([N+](=O)[O-])cc2)cc1.[Na+] (mixture of isomers) | >256 µg/mL | 8 | 32 | >256 µg/mL | > 256 | > 256 | >256 | > 256 | > 256 | >32 µg/mL | 4 to 8 | 32 | Non-Toxic |  |  |
| COc1ccc(N2C(=O)C(CCCCCC(=O)N[C@@H]3C(=O)N4C(C(=O)[O-])=C(COC(C)=O)CS[C@H]34)C2c2ccccc2)cc1.[Na+] (mixture of isomers) | >=0.75 ug ml-1 | < 0.12 | 0.25 to 0.35 | >256 µg/mL | > 256 | > 256 | >256 | > 256 | > 256 | >=1.75 - 2 ug ml-1 | 0.75 | 1.75 | Non-Toxic |  |  |
